# Calls of active or inactive are those of the source. The calls are words filed in the database; no cut-off is given here.
# What was measured:
# [1] = molecular target: Voltage-gated inwardly rectifying potassium channel KCNH2 (Homo sapiens, UniProt Q12809); assay: Inhibition of human ERG expressed in CHO cells by IonWorks HT assay; assay type: cell-based
# [2] = test system: Rattus norvegicus; assay: Antinociceptive activity in formalin-challenged Sprague-Dawley rat assessed as latency in paw licking during phase 2 at […], po administered 3 hrs prior to formalin-challenge measured up to 15 to 35 mins post formalin challenge; assay type: functional, organism-based
# Procedure, shortened: (§1)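 Sprague–Dawley rats (n = 9/group) were dosed by oral gavage 3 h before formalin, at 0, 19, 49 and 99 µmol/kg, as a nanosuspension in 1% PVP K30/0.2% SDS. Formalin was 100 µL of 2.0% injected s.c. into the dorsal left hind paw. Paw-licking time was scored over 35 min: phase 1 at 0–5 min, phase 2 at 15–35 min. Results were given as % of vehicle, with total plasma concentration as mean SD. Statistics were one-way ANOVA, then unpaired one-tailed t-test.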
# [3] = molecular target: T1, C-C chemokine receptor type 1 (Homo sapiens) (UniProt P32246); assay: Increase in [125I]MIP-1alpha binding to CCR1 at 10 uM
# T1 sequence (whole entry): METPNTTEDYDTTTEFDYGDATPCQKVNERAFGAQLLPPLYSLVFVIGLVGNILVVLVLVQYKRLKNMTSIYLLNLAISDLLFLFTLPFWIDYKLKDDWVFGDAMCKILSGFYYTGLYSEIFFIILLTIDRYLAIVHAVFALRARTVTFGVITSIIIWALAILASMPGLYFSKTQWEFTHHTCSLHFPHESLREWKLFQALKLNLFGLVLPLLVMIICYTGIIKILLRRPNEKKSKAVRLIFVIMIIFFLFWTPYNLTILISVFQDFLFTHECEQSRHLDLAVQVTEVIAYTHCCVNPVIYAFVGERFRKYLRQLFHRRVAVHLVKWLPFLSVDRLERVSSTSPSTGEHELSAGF
# [4] = Displacement of [3H]nitrobenzylthioinosine from adenosine transporter; set-up: species or system Homo sapiens
# [5] = Tmax in Sprague-Dawley rat at 10 umol/kg, po; assay type: ADME, organism-based; settings: in vivo
# Procedure, shortened: (§2)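 Rat pharmacokinetics used fasted male Sprague–Dawley rats, three animals per administration route per compound. The intravenous dose was 3 µmol/kg, with a separate oral arm.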
# [6] = Half life in Sprague-Dawley rat at 3 umol/kg, iv; assay type: ADME, organism-based; settings: in vivo; procedure, shortened: as §2
# [7] = molecular target: T2, Cannabinoid receptor 1 (Homo sapiens, UniProt P21554); assay: Agonist activity at CB1 receptor by [35gammaS]GTP incorporation assay; assay type: functional
# T2 sequence (P21554 whole entry): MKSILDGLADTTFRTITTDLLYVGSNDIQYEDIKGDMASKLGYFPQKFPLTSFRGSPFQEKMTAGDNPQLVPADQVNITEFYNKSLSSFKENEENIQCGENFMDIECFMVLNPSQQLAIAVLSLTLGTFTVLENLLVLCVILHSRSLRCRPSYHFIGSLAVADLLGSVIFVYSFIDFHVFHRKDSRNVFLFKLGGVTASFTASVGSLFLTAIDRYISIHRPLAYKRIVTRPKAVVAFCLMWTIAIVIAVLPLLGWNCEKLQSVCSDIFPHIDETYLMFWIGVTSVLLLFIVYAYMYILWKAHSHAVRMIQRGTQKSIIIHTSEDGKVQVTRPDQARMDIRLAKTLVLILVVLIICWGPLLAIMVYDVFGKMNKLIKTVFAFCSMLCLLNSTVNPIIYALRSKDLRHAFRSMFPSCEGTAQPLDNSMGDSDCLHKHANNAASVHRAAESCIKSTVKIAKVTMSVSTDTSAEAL
# [8] = molecular target: T2, Cannabinoid receptor 1; assay: Displacement of [3H]SR141716A from CB1 receptor at 10 uM
# [9] = species: Homo sapiens; assay: Displacement of [3H]nitrobenzylthioinosine from adenosine transporter at 10 uM
# [10] = molecular target: 5-hydroxytryptamine receptor 1B (Homo sapiens) (UniProt P28222); assay: Activity at 5HT1B receptor
# Chain of 5-hydroxytryptamine receptor 1B (Homo sapiens) (P28222 whole entry): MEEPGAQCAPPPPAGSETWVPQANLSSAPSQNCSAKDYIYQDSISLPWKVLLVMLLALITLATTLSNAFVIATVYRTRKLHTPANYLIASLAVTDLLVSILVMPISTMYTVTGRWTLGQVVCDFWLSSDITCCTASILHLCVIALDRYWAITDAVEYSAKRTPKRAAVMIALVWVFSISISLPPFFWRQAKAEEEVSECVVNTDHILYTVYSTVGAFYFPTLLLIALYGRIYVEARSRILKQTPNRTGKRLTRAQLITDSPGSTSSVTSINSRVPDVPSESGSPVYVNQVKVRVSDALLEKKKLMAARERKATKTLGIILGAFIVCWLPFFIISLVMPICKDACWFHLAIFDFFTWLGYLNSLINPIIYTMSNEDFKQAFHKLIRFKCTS
# [11] = test system: Liver microsomes; assay: Intrinsic clearance in rat liver microsomes assessed per ug of protein; assay type: ADME, Microsome
# [12] = Half life in Sprague-Dawley rat at 10 umol/kg, po; assay type: ADME, organism-based; settings: in vivo; procedure, shortened: as §2
# [13] = molecular target: Sodium channel protein type 9 subunit alpha (Homo sapiens, UniProt Q15858); assay: Inhibition of human NaV1.7 expressed in HEK293 cells by whole-cell voltage clamp assay; assay type: cell-based
# Chain of Sodium channel protein type 9 subunit alpha (Q15858 whole entry): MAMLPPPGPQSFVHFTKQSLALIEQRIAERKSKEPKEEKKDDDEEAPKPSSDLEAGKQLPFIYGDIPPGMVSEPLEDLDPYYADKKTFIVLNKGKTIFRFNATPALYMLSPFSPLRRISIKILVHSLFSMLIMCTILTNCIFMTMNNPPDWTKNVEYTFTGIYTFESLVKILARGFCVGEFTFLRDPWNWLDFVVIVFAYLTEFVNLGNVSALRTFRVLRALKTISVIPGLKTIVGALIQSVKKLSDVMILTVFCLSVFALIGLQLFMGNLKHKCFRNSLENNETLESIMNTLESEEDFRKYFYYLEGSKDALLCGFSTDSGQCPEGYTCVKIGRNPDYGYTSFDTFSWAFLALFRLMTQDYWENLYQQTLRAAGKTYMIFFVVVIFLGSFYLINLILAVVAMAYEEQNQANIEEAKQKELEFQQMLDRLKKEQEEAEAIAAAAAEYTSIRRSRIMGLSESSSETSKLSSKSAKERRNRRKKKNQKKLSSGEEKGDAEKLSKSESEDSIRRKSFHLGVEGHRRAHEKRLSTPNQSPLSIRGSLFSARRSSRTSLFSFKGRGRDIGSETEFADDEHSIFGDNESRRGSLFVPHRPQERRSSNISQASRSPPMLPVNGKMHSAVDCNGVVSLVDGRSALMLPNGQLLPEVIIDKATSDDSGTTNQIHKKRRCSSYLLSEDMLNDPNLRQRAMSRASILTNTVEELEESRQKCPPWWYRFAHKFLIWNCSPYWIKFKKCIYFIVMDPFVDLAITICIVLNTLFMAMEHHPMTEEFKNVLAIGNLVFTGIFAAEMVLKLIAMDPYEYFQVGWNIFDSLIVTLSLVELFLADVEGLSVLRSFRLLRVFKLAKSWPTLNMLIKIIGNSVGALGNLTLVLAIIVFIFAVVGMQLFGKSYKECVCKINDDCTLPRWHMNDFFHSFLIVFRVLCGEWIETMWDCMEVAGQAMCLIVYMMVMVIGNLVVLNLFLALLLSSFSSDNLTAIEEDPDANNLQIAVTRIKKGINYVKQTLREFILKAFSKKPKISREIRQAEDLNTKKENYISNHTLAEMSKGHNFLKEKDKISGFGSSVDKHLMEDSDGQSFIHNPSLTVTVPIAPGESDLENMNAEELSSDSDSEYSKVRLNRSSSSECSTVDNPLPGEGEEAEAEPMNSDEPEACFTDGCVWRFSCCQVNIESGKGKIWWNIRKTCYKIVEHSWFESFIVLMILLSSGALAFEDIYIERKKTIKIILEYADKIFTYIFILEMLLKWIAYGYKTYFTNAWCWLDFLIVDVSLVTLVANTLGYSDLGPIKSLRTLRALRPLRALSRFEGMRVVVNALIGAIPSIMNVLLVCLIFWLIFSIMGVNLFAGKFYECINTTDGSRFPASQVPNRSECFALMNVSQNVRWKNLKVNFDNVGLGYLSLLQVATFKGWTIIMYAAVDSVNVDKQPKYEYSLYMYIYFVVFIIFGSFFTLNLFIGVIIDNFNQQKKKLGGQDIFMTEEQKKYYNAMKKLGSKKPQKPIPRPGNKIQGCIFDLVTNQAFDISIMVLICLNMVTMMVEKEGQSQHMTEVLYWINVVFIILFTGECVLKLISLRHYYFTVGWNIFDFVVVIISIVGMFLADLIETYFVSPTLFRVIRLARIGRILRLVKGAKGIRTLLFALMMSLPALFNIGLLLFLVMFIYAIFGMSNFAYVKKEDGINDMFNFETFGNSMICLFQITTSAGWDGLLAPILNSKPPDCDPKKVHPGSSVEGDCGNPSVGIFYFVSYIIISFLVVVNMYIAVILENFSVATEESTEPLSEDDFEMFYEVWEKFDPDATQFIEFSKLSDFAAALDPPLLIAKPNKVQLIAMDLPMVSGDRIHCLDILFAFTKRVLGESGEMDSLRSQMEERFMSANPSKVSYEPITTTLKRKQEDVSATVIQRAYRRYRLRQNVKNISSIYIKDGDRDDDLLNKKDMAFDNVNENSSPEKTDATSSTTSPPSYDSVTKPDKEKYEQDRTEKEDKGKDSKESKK
# Procedure, shortened: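 Human NaV1.7 α-subunit stably expressed in HEK293 cells. Currents were recorded by perforated whole-cell automated planar patch clamp (IonWorks Quattro) in D-PBS external solution with 5.5 mM glucose. Cells were held at −65 mV, and a train of eight 30 ms steps to −20 mV at 3 Hz was applied. Half-log serial dilutions were made in DMSO, giving 0.3% DMSO in the recording solution.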
# [14] = molecular target: T3, 5-hydroxytryptamine receptor 1A (Homo sapiens) (UniProt P08908); assay: Activity at 5HT1A receptor
# T3 sequence (whole entry): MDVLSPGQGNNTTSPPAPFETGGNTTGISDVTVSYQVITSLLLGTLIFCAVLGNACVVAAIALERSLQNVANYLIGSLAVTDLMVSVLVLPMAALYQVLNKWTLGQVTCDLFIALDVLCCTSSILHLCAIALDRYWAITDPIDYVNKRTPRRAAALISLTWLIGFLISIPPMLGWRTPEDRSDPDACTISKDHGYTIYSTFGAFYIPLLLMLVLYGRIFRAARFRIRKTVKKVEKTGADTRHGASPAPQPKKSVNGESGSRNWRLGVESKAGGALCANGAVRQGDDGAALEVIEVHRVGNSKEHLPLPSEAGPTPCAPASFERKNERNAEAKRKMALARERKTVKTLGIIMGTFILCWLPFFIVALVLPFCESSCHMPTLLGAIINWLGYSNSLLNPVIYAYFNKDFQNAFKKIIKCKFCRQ
# [15] = Oral bioavailability in Sprague-Dawley rat at 10 umol/kg; assay type: ADME, organism-based; settings: in vivo; procedure, shortened: as §2
# [16] = molecular target: Sodium channel protein type 5 subunit alpha (Homo sapiens, UniProt Q14524); assay: Inhibition of human NaV1.5 expressed in CHO cells by IonWorks assay; assay type: cell-based
# [17] = Volume of distribution at steady state in Sprague-Dawley rat at 3 umol/kg, iv; assay type: ADME, organism-based; settings: in vivo, read-out: Vdss; procedure, shortened: as §2
# [18] = test system: Rattus norvegicus; assay: Antinociceptive activity in formalin-challenged Sprague-Dawley rat assessed as latency in paw licking during phase 1 at 49 umol/kg, po administered 3 hrs prior to formalin-challenge measured up to 5 mins post formalin challenge relative to control; assay type: functional; procedure, shortened: as §1
# [19] = Cmax in Sprague-Dawley rat at 10 umol/kg, po; assay type: ADME, organism-based; set-up: dose 10 umol/kg, route oral; settings: in vivo; procedure, shortened: as §2
# [20] = test system: Rattus norvegicus; assay: Antinociceptive activity in po dosed formalin-challenged Sprague-Dawley rat assessed as latency in paw licking during phase 1 administered 3 hrs prior to formalin-challenge measured up to 5 mins post formalin challenge; assay type: functional, organism-based; procedure, shortened: as §1
# [21] = molecular target: T2, Cannabinoid receptor 1; assay: Displacement of [3H]SR141716A from CB1 receptor
# [22] = test system: Plasma; assay: Plasma concentration in formalin-challenged Sprague-Dawley rat at 49 umol/kg, po administered 3 hrs prior to formalin-challenge measured up to 5 mins post formalin challenge; assay type: ADME, organism-based; settings: in vivo; procedure, shortened: as §1
# [23] = test system: Liver microsomes; assay: Intrinsic clearance in human liver microsomes assessed per ug of protein; assay type: ADME, Microsome
# [24] = Solubility of the compound; assay type: physicochemical
# [25] = test system: Rattus norvegicus; assay: Dose normalized AUC in Sprague-Dawley rat at 10 umol/kg, po; assay type: ADME, organism-based; settings: in vivo; procedure, shortened: as §2
# [26] = test system: Rattus norvegicus; assay: Dose normalized AUC in Sprague-Dawley rat at 3 umol/kg, iv; assay type: ADME, organism-based; settings: in vivo; procedure, shortened: as §2
# [27] = Clearance in Sprague-Dawley rat at 3 umol/kg, iv; assay type: ADME, organism-based; settings: in vivo; procedure, shortened: as §2
# Chain of Voltage-gated inwardly rectifying potassium channel KCNH2 (Q12809 whole entry): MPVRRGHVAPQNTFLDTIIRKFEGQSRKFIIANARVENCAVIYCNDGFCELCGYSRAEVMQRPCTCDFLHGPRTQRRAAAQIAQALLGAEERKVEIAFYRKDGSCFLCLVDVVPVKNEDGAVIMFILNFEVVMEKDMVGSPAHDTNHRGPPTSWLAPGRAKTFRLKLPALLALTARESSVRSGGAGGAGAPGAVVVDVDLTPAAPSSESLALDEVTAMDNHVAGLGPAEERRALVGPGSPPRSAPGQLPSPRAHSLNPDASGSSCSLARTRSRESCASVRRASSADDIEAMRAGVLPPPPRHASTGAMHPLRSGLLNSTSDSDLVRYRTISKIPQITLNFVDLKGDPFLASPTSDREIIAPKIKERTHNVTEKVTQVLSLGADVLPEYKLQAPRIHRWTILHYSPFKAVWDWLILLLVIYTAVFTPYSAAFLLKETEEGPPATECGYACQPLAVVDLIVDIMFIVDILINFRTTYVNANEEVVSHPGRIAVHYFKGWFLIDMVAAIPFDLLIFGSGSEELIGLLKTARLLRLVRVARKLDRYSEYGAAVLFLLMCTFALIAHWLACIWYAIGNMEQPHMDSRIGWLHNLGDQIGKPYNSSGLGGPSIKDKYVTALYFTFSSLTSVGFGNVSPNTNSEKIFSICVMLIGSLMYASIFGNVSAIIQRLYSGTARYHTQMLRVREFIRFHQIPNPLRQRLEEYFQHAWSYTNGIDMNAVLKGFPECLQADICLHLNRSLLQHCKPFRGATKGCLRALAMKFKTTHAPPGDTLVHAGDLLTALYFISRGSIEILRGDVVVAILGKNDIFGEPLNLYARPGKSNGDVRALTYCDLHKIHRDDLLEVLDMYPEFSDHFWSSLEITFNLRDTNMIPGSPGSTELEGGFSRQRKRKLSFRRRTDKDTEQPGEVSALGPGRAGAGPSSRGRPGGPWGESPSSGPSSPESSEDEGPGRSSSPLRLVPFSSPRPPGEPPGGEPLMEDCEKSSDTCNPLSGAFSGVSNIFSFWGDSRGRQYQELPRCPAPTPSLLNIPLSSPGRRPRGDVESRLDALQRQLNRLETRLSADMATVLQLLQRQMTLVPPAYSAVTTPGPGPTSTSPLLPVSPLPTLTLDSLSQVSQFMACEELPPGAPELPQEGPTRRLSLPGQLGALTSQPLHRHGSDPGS
smiles,measurement,setting,value
COc1cnc(-c2cccc3c2C[C@H](NC(=O)c2ccc(COCC(F)(F)F)nc2)CO3)cn1,IC50,[1],12.6 µM
same,Activity,[2],inactive
same,Activity,[3],127%
same,IC50,[4],1.8 µM
same,Tmax,[5],2.5 h
same,half-life,[6],2.2 h
same,Activity,[7],inactive
same,inhibition,[8],55%
same,inhibition,[9],66%
same,Activity,[10],inactive
same,CLint,[11],< 10 µL/min/mg
same,half-life,[12],4.8 h
same,IC50,[13],0.0794 µM
same,Activity,[14],inactive
same,bioavailability,[15],44%
same,IC50,[16],12.6 µM
same,Vd,[17],4.2 L/kg
same,Activity,[18],66%
same,Cmax,[19],300 nM
same,Activity,[20],Dose-dependent effect
same,IC50,[21],5 µM
same,concentration,[22],5000 nM
same,CLint,[23],< 10 µL/min/mg
same,solubility,[24],34 µM
same,AUC/dose,[25],0.3 kg·h/L
same,AUC/dose,[26],0.6 kg·h/L
same,clearance,[27],25 mL/min/kg

# Reference: ChEMBL document CHEMBL2069242, “Structure and activity relationship in the (S)-N-chroman-3-ylcarboxamide series of voltage-gated sodium channel blockers” (Bioorg Med Chem Lett, 2012)
